Assay [1] can be described thus: Cytotoxicity against human MKN45 cells after 72 hrs by MTT assay. The settings on record: MKN-45, 72 h.
Assay [2] can be described thus: Cytotoxicity against human H460 cells after 72 hrs by MTT assay. Conditions: NCI-H460, 72 h.
Assay [3] deals with Hepatocyte growth factor receptor (Homo sapiens, UniProt P08581). Description: Inhibition of c-Met (unknown origin) using poly (Glu, Tyr) 4:1 after 30 mins by HTRF assay.
A further assay deals with HT-29. Nature of the assay: Cytotoxicity against human HT-29 cells after 72 hrs by MTT assay. Conditions: HT-29, 72 h.
Assay [4] is described as follows: Cytotoxicity against human U87MG cells after 72 hrs by MTT assay. It counts as functional, cell-based, U-87MG ATCC. The settings on record: U-87 MG. The gist of the method: (§1)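 Cells were grown in MEM with 10% FBS and seeded at about 4×10^3 cells per well, then held 24 h at 37 °C in 5% CO2. Compounds were added and the cells cultured 72 h. MTT was added to 5 µg/mL final for 4 h at 37 °C, and the formazan was dissolved in DMSO. IC50 is the mean of three determinations.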

The subject of a further assay is A549. Nature of the assay: Cytotoxicity against human A549 cells after 72 hrs by MTT assay. The format is functional, cell-based. The settings on record: A549, 72 h. The gist of the method:
as §1

For `COc1cc(N2C(=O)NC(=O)/C(=C\Nc3ccc(Oc4ccnc5cc(OCCCN6CCOCC6)c(OC)cc45)c(F)c3)C2=O)c(OC)cc1Cl`, the IC50 in assay [1] was determined as 2400 nM; in assay [2], 540 nM; in assay [3], 32.8 nM; in the assay on HT-29, 1300 nM.
With `COc1cc(N2C(=O)NC(=O)/C(=C\Nc3ccc(Oc4ccnc5cc(OCCCN6CCCCC6)c(OC)cc45)c(F)c3)C2=O)c(OC)cc1Cl`, the IC50 in assay [1] is 1970 nM; in assay [2], 1200 nM; in assay [3] it was 27.9 nM; in the assay with HT-29, 2600 nM.
In the same order, the values of `COc1cc2c(Oc3ccc(N/C=C4\C(=O)NC(=O)N(c5ccc(F)cc5)C4=O)cc3F)ccnc2cc1OCCCN1CCOCC1` are 740 nM, 120 nM, 3.58 nM and 240 nM.
With `COc1cc2c(Oc3ccc(N/C=C4\C(=O)NC(=O)N(c5ccc(F)c(Cl)c5)C4=O)cc3F)ccnc2cc1OCCCN1CCCC1`, the IC50 in assay [4] was 680 nM; in the assay on A549 it was 190 nM; in assay [1] it was 72 nM; in assay [2], 54 nM; in assay [3] it was 2.38 nM; in the assay on HT-29 it was 190 nM.
On to `COc1cc2c(Oc3ccc(N/C=C4\C(=O)NC(=O)N(c5ccc(C)cc5)C4=O)cc3F)ccnc2cc1OCCCN1CCN(C)CC1`, for which the IC50 in assay [4] came out at 3200 nM; in the assay on A549 it was 430 nM; in assay [1] it was 160 nM; in assay [2] it was 70 nM; in assay [3] it was 2.68 nM; in the assay on HT-29, 490 nM.
For the compound `COc1cc2c(Oc3ccc(N/C=C4\C(=O)NC(=O)N(c5c(C)cccc5C)C4=O)cc3F)ccnc2cc1OCCCN1CCOCC1`, the IC50 in assay [4] stood at 7100 nM; in the assay on A549, 2200 nM; in assay [1] it was 5500 nM; in assay [2], 85 nM; in assay [3] it was 3.03 nM; with HT-29 it was 140 nM.
Consider `COc1cc(N2C(=O)NC(=O)/C(=C\Nc3ccc(Oc4ccnc5cc(OCCCN6CCN(C)CC6)c(OC)cc45)c(F)c3)C2=O)c(OC)cc1Cl`, for which the IC50 in assay [1] is 480 nM; in assay [2], 1800 nM; in assay [3], 24.7 nM; in the assay on HT-29, 7700 nM.
In the case of `COc1cc2c(Oc3ccc(N/C=C4\C(=O)NC(=O)N(c5c(C)cccc5C)C4=O)cc3F)ccnc2cc1OCCCN1CCCC1`, the concentration for half-maximal inhibition (IC50) in assay [4] was found to be 1240 nM; in the assay with A549, 230 nM; in assay [1] it was 900 nM; in assay [2], 160 nM; in assay [3], 2.35 nM; with HT-29, 120 nM.
With `COc1cc2c(Oc3ccc(N/C=C4\C(=O)NC(=O)N(c5ccccc5C(F)(F)F)C4=O)cc3F)ccnc2cc1OCCCN1CCN(C)CC1`, the IC50 was determined as 3500 nM in assay [1], 4200 nM in assay [2], 8.14 nM in assay [3] and 7300 nM with HT-29.
In the same order, the values of `COc1cc2c(Oc3ccc(N/C=C4\C(=O)NC(=O)N(c5c(C)cccc5C)C4=O)cc3F)ccnc2cc1OCCCN1CCN(C)CC1` are 450 nM, 170 nM, 3.26 nM and 260 nM.
For the compound `COc1cc2c(Oc3ccc(N/C=C4\C(=O)NC(=O)N(c5ccc(F)cc5)C4=O)cc3F)ccnc2cc1OCCCN1CCCCC1`, the IC50 turned out to be 480 nM in assay [1], 160 nM in assay [2], 3.64 nM in assay [3] and 140 nM with HT-29.
In the case of `COc1cc2c(Oc3ccc(N/C=C4\C(=O)NC(=O)N(c5ccccc5C(F)(F)F)C4=O)cc3F)ccnc2cc1OCCCN1CCCCC1`, the IC50 came to 100 nM in assay [1], 930 nM in assay [2], 18.5 nM in assay [3] and 1300 nM in the assay on HT-29.
In the same order, the values of `COc1cc2c(Oc3ccc(N/C=C4\C(=O)NC(=O)N(c5ccccc5)C4=O)cc3F)ccnc2cc1OCCCN1CCN(C)CC1` are 520 nM, 290 nM, 3.29 nM and 190 nM.
As to `COc1cc2c(Oc3ccc(N/C=C4\C(=O)NC(=O)N(c5ccc(F)cc5F)C4=O)cc3F)ccnc2cc1OCCCN1CCOCC1`, the IC50 in assay [1] worked out at 780 nM; in assay [2] it was 850 nM; in assay [3], 12.4 nM; in the assay on HT-29 it was 560 nM.
In the same order, the values of `COc1cc2c(Oc3ccc(N/C=C4\C(=O)NC(=O)N(c5c(C)cccc5C)C4=O)cc3F)ccnc2cc1OCCCN1CCC(C)CC1` are 130 nM, 150 nM, 2.83 nM and 120 nM.
Taken in the same sequence, the figures for `COc1cc2c(Oc3ccc(N/C=C4\C(=O)NC(=O)N(c5ccccc5C(F)(F)F)C4=O)cc3F)ccnc2cc1OCCCN1CCCC1` were 1400 nM, 360 nM, 7.51 nM and 370 nM.
Consider `COc1cc2c(Oc3ccc(N/C=C4\C(=O)NC(=O)N(c5ccc(F)cc5)C4=O)cc3F)ccnc2cc1OCCCN1CCCC1`, for which the IC50 was determined as 1200 nM in assay [1], 620 nM in assay [2], 2.68 nM in assay [3] and 490 nM in the assay on HT-29.
Turning to `COc1cc2c(Oc3ccc(N/C=C4\C(=O)NC(=O)N(c5ccc(F)cc5F)C4=O)cc3F)ccnc2cc1OCCCN1CCCC1`, the IC50 stood at 2800 nM in assay [1], 240 nM in assay [2], 12.4 nM in assay [3] and 710 nM with HT-29.
In the same order, the values of `COc1cc2c(Oc3ccc(N/C=C4\C(=O)NC(=O)N(c5ccc(F)cc5F)C4=O)cc3F)ccnc2cc1OCCCN1CCC(C)CC1` are 460 nM, 260 nM, 16 nM and 5100 nM.
As to `COc1cc2c(Oc3ccc(N/C=C4\C(=O)NC(=O)N(c5ccccc5C(F)(F)F)C4=O)cc3F)ccnc2cc1OCCCN1CCC(C)CC1`, the IC50 in assay [1] amounted to 310 nM; in assay [2], 380 nM; in assay [3], 18.3 nM; in the assay on HT-29, 600 nM.
On to `COc1cc2c(Oc3ccc(N/C=C4\C(=O)NC(=O)N(c5ccc(F)c(Cl)c5)C4=O)cc3F)ccnc2cc1OCCCN1CCC(C)CC1`, for which the IC50 in assay [1] is 65 nM; in assay [2], 87 nM; in assay [3], 4.82 nM; in the assay with HT-29, 150 nM.
In the case of `COc1cc2c(Oc3ccc(N/C=C4\C(=O)NC(=O)N(c5ccc(F)cc5)C4=O)cc3F)ccnc2cc1OCCCN1CCN(C)CC1`, the IC50 in the assay on A549 is 510 nM; in assay [1], 120 nM; in assay [2], 120 nM; in assay [3], 3.15 nM; in the assay on HT-29, 310 nM.
Turning to `COc1cc2c(Oc3ccc(N/C=C4\C(=O)NC(=O)N(c5ccccc5C(F)(F)F)C4=O)cc3F)ccnc2cc1OCCCN1CCOCC1`, the IC50 in assay [1] came out at 18400 nM; in assay [2], 2300 nM; in assay [3], 21.2 nM; in the assay with HT-29, 3700 nM.
Take `COc1cc2c(Oc3ccc(N/C=C4\C(=O)NC(=O)N(c5ccc(F)cc5F)C4=O)cc3F)ccnc2cc1OCCCN1CCCCC1`: the IC50 in assay [1] was determined as 3900 nM; in assay [2], 1100 nM; in assay [3] it was 9.27 nM; in the assay with HT-29 it was 420 nM.
In the same order, the values of `COc1cc2c(Oc3ccc(N/C=C4\C(=O)NC(=O)N(c5ccccc5)C4=O)cc3F)ccnc2cc1OCCCN1CCCC1` are 210 nM, 290 nM, 3.36 nM and 200 nM.

The record behind these values is ChEMBL document CHEMBL3112515, “Discovery of novel 6,7-disubstituted-4-phenoxyquinoline derivatives bearing 5-(aminomethylene)pyrimidine-2,4,6-trione moiety as c-Met kinase inhibitors” (Bioorg Med Chem, 2014).
